Measured values from ChEMBL document CHEMBL1153988 (J Med Chem, 2009).
Activity calls are given as the source filed them. No cut-off for these calls is given here.

Assays:
Mus musculus [1] = assay: Anticonvulsant activity in CF1 albino mouse assessed as protection against maximal electroshock-induced seizures at 30 mg/kg, ip after 4 hrs; assay type: functional, organism-based; set-up: dose 30 mg/kg
How it was run: (§1)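 Adult male CF no. 1 albino mice (18-25 g). Test compound suspended in 0.5% methylcellulose and given intraperitoneally at 0.01 mL/g body weight. Maximal electroshock challenge at the stated time. Read-out is the number of animals protected over the number tested; neurotoxicity is scored in parallel.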

Mus musculus [2] = assay: Anticonvulsant activity in CF1 albino mouse assessed as protection against maximal electroshock-induced seizures at 100 mg/kg, ip after 4 hrs; assay type: functional, organism-based; set-up: dose 100 mg/kg; how it was run: as §1
Mus musculus [3] = assay: Anticonvulsant activity in CF1 albino mouse assessed as protection against maximal electroshock-induced seizures at 300 mg/kg, ip after 4 hrs; assay type: functional, organism-based; set-up: dose 300 mg/kg; how it was run: as §1
Mus musculus [4] = assay: Neurotoxicity in CF1 albino mouse at 30 mg/kg, ip after 4 hrs; assay type: toxicity, organism-based; set-up: dose 30 mg/kg, route intraperitoneal; settings: in vivo
How it was run: (§2)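 Male CF no. 1 albino mice (18-25 g) received a single ip dose as a suspension in 0.5% methylcellulose. The read-out was the number of animals showing neurotoxicity (minimal motor impairment) over the number tested.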

Mus musculus [5] = assay: Neurotoxicity in CF1 albino mouse at 300 mg/kg, ip after 4 hrs; assay type: toxicity, organism-based; set-up: dose 300 mg/kg, route intraperitoneal; settings: in vivo; how it was run: as §2
Rattus norvegicus [6] = assay: Anticonvulsant activity in albino Sprague-Dawley rat assessed as protection against maximal electroshock-induced seizures at 50 mg/kg, po after 30 mins; assay type: functional
How it was run: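 Adult male Sprague-Dawley albino rats (100-150 g) dosed orally with compound suspended in 0.5% methylcellulose (0.04 mL per 10 g). Maximal electroshock challenge at the stated time. Protection is scored in 25% steps as the fraction of animals protected, with neurotoxicity recorded in parallel.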

Rattus norvegicus [7] = assay: Anticonvulsant activity in albino Sprague-Dawley rat assessed as protection against scMet-induced seizures at 50 mg/kg, po after 2 hrs; assay type: functional
How it was run: (§3)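 Male Sprague-Dawley albino rats (100-150 g) were given the compound orally as a suspension in 0.5% methylcellulose. Seizures were induced by subcutaneous pentylenetetrazol, dissolved in 0.9% saline as a 2.82% solution. The read-out was animals protected over animals tested.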

Rattus norvegicus [8] = assay: Anticonvulsant activity in albino Sprague-Dawley rat assessed as protection against scMet-induced seizures at 50 mg/kg, po after 4 hrs; assay type: functional; how it was run: as §3
Mus musculus [9] = assay: Anticonvulsant activity in ip dosed CF1 albino mouse assessed as protection against scMet-induced seizures; assay type: functional
How it was run: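 Adult male CF no. 1 albino mice (18-25 g) dosed ip with compound suspended in 0.5% methylcellulose (0.01 mL/g body weight). Seizures were induced by subcutaneous pentylenetetrazol, given as a 0.85% solution in 0.9% saline. ED50 was found by varying the dose to give 3-4 points between 0% and 100% protection, then probit analysis with 95% confidence intervals.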

Mus musculus [10] = species: Mus musculus; assay: Protective index, ratio of TD50 for CF1 albino mouse to ED50 for scMet-induced CF1 albino seizure mouse model; assay type: functional
How it was run: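 Ratio of TD50 to ED50 (MES or scMet) in male CF no. 1 mice (18-25 g) given ip doses in 0.5% methylcellulose. TD50 comes from minimal motor impairment: the dose was varied until four points lay between no impairment and all animals impaired. Both TD50 and ED50 were derived by probit analysis with 95% confidence intervals.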

Mus musculus [11] = assay: Anticonvulsant activity in CF1 albino mouse assessed as protection against maximal electroshock-induced seizures at 400 mg/kg, ip; assay type: functional, organism-based; set-up: dose 400 mg/kg; how it was run: as §1
Mus musculus [12] = assay: Anticonvulsant activity in CF1 albino mouse assessed as protection against scMet-induced seizures at 100 mg/kg, ip; assay type: functional, organism-based; set-up: dose 100 mg/kg
How it was run: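 Adult male CF no. 1 albino mice (18-25 g) dosed intraperitoneally with compound suspended in 0.5% methylcellulose (0.01 mL/g). Convulsant challenge given subcutaneously as a 0.85% pentylenetetrazol solution in 0.9% saline. Read-out is animals protected over animals tested, with neurotoxicity scored in parallel.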

Rattus norvegicus [13] = species: Rattus norvegicus; assay: Protective index, ratio of TD50 for albino Sprague-Dawley rat to ED50 for scMet-induced albino Sprague-Dawley rat seizure model; assay type: functional
How it was run: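 Protective index is the rat TD50 (minimal motor impairment) divided by the ED50 in the MES or sc pentylenetetrazol test. Male Sprague-Dawley rats were dosed orally in 0.5% methylcellulose, and both values came from probit analysis.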

Rattus norvegicus [14] = species: Rattus norvegicus; assay: Anticonvulsant activity in hippocampal kindled Sprague-Dawley rat model; assay type: functional; settings: albino Sprague-Dawley, Hippocampus
Rattus norvegicus [15] = assay: Anticonvulsant activity in albino Sprague-Dawley rat assessed as protection against pilocarpine-induced status epilepticus dosed ip after 30 mins of pilocarpine induction; assay type: functional; settings: 0.5 h
How it was run: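 Rat pilocarpine status epilepticus model. Compound is given 30 min after pilocarpine status induction, or after the first stage III seizure. Seizure severity is rated on the Racine scale and scored as protection or no protection. Doses of 50, 75 and 100 mg/kg were used, with 7, 6 and 7 rats respectively. ED50 was derived by probit analysis.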

Mus musculus [16] = assay: Teratogenic effect in SWV mouse assessed as number of litters at 671 mg/kg, ip administered on morning of day 8 of gestation; assay type: toxicity, organism-based; set-up: dose 671 mg/kg, route intraperitoneal; settings: in vivo
How it was run: (§4)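 Inbred SWV mouse strain highly susceptible to VPA-induced neural tube defects. Each dam received a single ip injection on gestation day 8.5, dosed within 1.8-4.2 mmol/kg, against a control of 25% aqueous Cremophor EL. Groups were compared with the control, and with the matched VPA sodium-salt dose, by Fisher's exact test (p < 0.05).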

Mus musculus [17] = assay: Teratogenic effect in SWV mouse assessed as number of litters at 336 mg/kg, ip administered on morning of day 8 of gestation; assay type: toxicity, organism-based; set-up: dose 336 mg/kg, route intraperitoneal; settings: in vivo; how it was run: as §4
Mus musculus [18] = assay: Teratogenic effect in SWV mouse assessed as number of implants at 671 mg/kg, ip administered on morning of day 8 of gestation; assay type: toxicity, organism-based; set-up: dose 671 mg/kg, route intraperitoneal; settings: in vivo; how it was run: as §4
Mus musculus [19] = assay: Teratogenic effect in SWV mouse assessed as number of implants at 502 mg/kg, ip administered on morning of day 8 of gestation; assay type: toxicity, organism-based; set-up: dose 502 mg/kg, route intraperitoneal; settings: in vivo; how it was run: as §4
Mus musculus [20] = assay: Teratogenic effect in SWV mouse assessed as resorptions at 671 mg/kg, ip administered on morning of day 8 of gestation; assay type: toxicity, organism-based; set-up: dose 671 mg/kg, route intraperitoneal; settings: in vivo; how it was run: as §4
Mus musculus [21] = assay: Teratogenic effect in SWV mouse assessed as resorptions at 502 mg/kg, ip administered on morning of day 8 of gestation; assay type: toxicity, organism-based; set-up: dose 502 mg/kg, route intraperitoneal; settings: in vivo; how it was run: as §4
Mus musculus [22] = assay: Teratogenic effect in SWV mouse assessed as live fetuses at 671 mg/kg, ip administered on morning of day 8 of gestation; assay type: toxicity, organism-based; set-up: dose 671 mg/kg, route intraperitoneal; settings: in vivo; how it was run: as §4
Mus musculus [23] = assay: Teratogenic effect in SWV mouse assessed as live fetuses at 336 mg/kg, ip administered on morning of day 8 of gestation; assay type: toxicity, organism-based; set-up: dose 336 mg/kg, route intraperitoneal; settings: in vivo
Mus musculus [24] = assay: Teratogenic effect in SWV mouse assessed as number of dead fetuses at 671 mg/kg, ip administered on morning of day 8 of gestation; assay type: toxicity, organism-based; set-up: dose 671 mg/kg, route intraperitoneal; settings: in vivo; how it was run: as §4
Mus musculus [25] = assay: Teratogenic effect in VPA-induced SWV mouse assessed as number of fetuses with neural tube deffects at 671 mg/kg, ip administered on morning of day 8 of gestation; assay type: toxicity, organism-based; set-up: dose 671 mg/kg, route intraperitoneal; settings: in vivo; how it was run: as §4
Mus musculus [26] = assay: Teratogenic effect in VPA-induced SWV mouse assessed as number of fetuses with neural tube deffects at 502 mg/kg, ip administered on morning of day 8 of gestation; assay type: toxicity, organism-based; set-up: dose 502 mg/kg, route intraperitoneal; settings: in vivo; how it was run: as §4
Mus musculus [27] = assay: Anticonvulsant activity in CF1 albino mouse assessed as protection against maximal electroshock-induced seizures at 150 mg/kg, ip after 0.5 hrs; assay type: functional, organism-based; set-up: dose 150 mg/kg; how it was run: as §1

CC1(C)C(C)(C)C1(F)C(N)=O
Activity (Mus musculus [1]): Non-toxic
Activity (Mus musculus [2]): Non-toxic
Activity (Mus musculus [3]): Non-toxic
Activity (Mus musculus [4]): Non-toxic
Activity (Mus musculus [5]): Non-toxic
Activity (Rattus norvegicus [6]): inactive
Activity (Rattus norvegicus [7]): 75%
Activity (Rattus norvegicus [8]): 50%
ED50 (Mus musculus [9]): 38 mg/kg
PI (Mus musculus [10]): 3.2
Activity (Mus musculus [11]): Active
Activity (Mus musculus [12]): Active
PI (Rattus norvegicus [13]): 20
ED50 (Rattus norvegicus [14]): 30 mg/kg
ED50 (Rattus norvegicus [15]): 80 mg/kg
Activity (Mus musculus [16]): 4
Activity (Mus musculus [17]): 8
Activity (Mus musculus [18]): 55
Activity (Mus musculus [19]): 127
Activity (Mus musculus [20]): 78.2%
Activity (Mus musculus [21]): 26.8%
Activity (Mus musculus [22]): 21.8%
Activity (Mus musculus [23]): 90.2%
Activity (Mus musculus [24]): 0
Activity (Mus musculus [25]): 0
Activity (Mus musculus [26]): 0
Activity (Mus musculus [27]): inactive
